Reference: ChEMBL document CHEMBL3259680, “Discovery and Biological Evaluation of Novel Dual EGFR/c-Met Inhibitors” (ACS Med Chem Lett, 2014)
Active and inactive are the calls of the source. No cut-off for these calls is given here.

Columns and labels:
[1] = target: T1, Hepatocyte growth factor receptor (Homo sapiens, UniProt P08581); assay: Inhibition of recombinant c-MET (unknown origin) using poly-AEKY peptide as substrate after 60 mins by ADPGlo assay
[2] = target: T1, Hepatocyte growth factor receptor; assay: Inhibition of recombinant c-MET (unknown origin) using poly-AEKY peptide as substrate by ADPGlo assay; settings: TDE = time-dependent effect
[3] = target: T2, Epidermal growth factor receptor (Homo sapiens, UniProt P00533); assay: Inhibition of recombinant EGFR (unknown origin) using poly-GT peptide as substrate by Transcreener assay
NCI-H1993 [4] = assay: Cytotoxicity against human NCI-H1993 cells after 48 hrs by MTT assay; type: functional, cell-based; settings: NCI-H1993, 48 h
A549 = assay: Cytotoxicity against human A549 cells after 48 hrs by MTT assay; type: functional, cell-based; settings: A549, 48 h
Insulin receptor = Insulin receptor (Homo sapiens, UniProt P06213); assay: Inhibition of recombinant INSR (unknown origin) using fluorescent dye-labelled KKSRGDYMTMQIG peptide peptide as substrate after 1 hr by IMAP assay
[5] = target: Epidermal growth factor receptor (Homo sapiens, UniProt P00533, L858R); assay: Inhibition of recombinant EGFR L858R mutant (unknown origin) using poly-GT peptide as substrate after 1 hr by Transcreener assay; type: protein assay
[6] = Cytotoxicity against human HCC827 cells after 48 hrs by MTT assay; type: functional, cell-based; settings: HCC827, 48 h
NCI-H1975 = assay: Cytotoxicity against human NCI-H1975 cells after 48 hrs by MTT assay; type: functional, cell-based; settings: NCI-H1975, 48 h
[7] = target: T2, Epidermal growth factor receptor; assay: Inhibition of EGFR (unknown origin) phosphorylation by cell-based Western blot analysis
[8] = Cytotoxicity against mouse NIH/3T3 cells after 48 hrs by MTT assay; type: cell-based; settings: NIH3T3, 48 h
[9] = target: T1, Hepatocyte growth factor receptor; assay: Inhibition of c-MET (unknown origin) phosphorylation by cell-based Western blot analysis
[10] = target: Epithelial discoidin domain-containing receptor 1 (Homo sapiens) (UniProt Q08345); assay: Inhibition of recombinant DDR1 (unknown origin) at 1 uM
Summary of the method: (§1)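 Single-point screen at 1 μM on a recombinant panel of 34 clinically relevant kinases; percent inhibition reported.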

[11] = target: T2, Epidermal growth factor receptor; assay: Competitive inhibition of recombinant EGFR (unknown origin) using poly-GT peptide as substrate by Lineweaver-Burk double reciprocal plot method
Summary of the method: (§2)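 Recombinant enzyme activity (Vmax) measured at varied ATP and inhibitor concentrations; signal shifts (ΔS) plotted as Lineweaver–Burk double reciprocal plot to assess binding mode versus ATP.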

[12] = target: Mast/stem cell growth factor receptor Kit (Homo sapiens) (UniProt P10721); assay: Inhibition of recombinant c-KIT (unknown origin) at 1 uM; summary of the method: as §1
[13] = target: Proto-oncogene tyrosine-protein kinase receptor Ret (Homo sapiens) (UniProt P07949); assay: Inhibition of recombinant RET (unknown origin) at 1 uM; summary of the method: as §1
[14] = target: Receptor tyrosine-protein kinase erbB-2 (Homo sapiens) (UniProt P04626); assay: Inhibition of recombinant ErbB2 (unknown origin) at 1 uM; summary of the method: as §1
[15] = target: T1, Hepatocyte growth factor receptor; assay: Inhibition of c-MET phosphorylation in human HCC827 cells at 1 uM after 1 hr by Western blot analysis; type: cell-based
MDCK [16] = assay: Cytotoxicity against MDCK cells assessed as cell death at 1 uM after 48 hrs; type: cell-based, Canis lupus familiaris; settings: dog
HCC827 = assay: Induction of apoptosis in human HCC827 cells at 1 uM after 24 hrs using propidium iodide by flow cytometry; type: functional, cell-based
Summary of the method: (§3)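 Apoptosis read by flow cytometry; means ± SD of at least 3 independent experiments; unpaired 2-tailed Student's t test against DMSO-treated cells, p < 0.05.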

[17] = target: T2, Epidermal growth factor receptor; assay: Inhibition of EGFR phosphorylation in human NCI-H1993 cells at 1 uM after 1 hr by Western blot analysis; type: cell-based
[18] = target: Tyrosine-protein kinase receptor UFO (Homo sapiens) (UniProt P30530); assay: Inhibition of recombinant AXL (unknown origin) at 1 uM; summary of the method: as §1
[19] = target: T2, Epidermal growth factor receptor; assay: Inhibition of EGFR phosphorylation in human HCC827 cells at 1 uM after 1 hr by Western blot analysis; type: cell-based
NCI-H1993 [20] = assay: Induction of apoptosis in human NCI-H1993 cells at 1 uM after 24 hrs using propidium iodide by flow cytometry; type: functional, cell-based; summary of the method: as §3
[21] = target: T1, Hepatocyte growth factor receptor; assay: Inhibition of c-MET phosphorylation in human NCI-H1993 cells at 1 uM after 1 hr by Western blot analysis; type: cell-based
[22] = target: T1, Hepatocyte growth factor receptor; assay: Competitive inhibition of recombinant c-MET (unknown origin) using poly-AEKY peptide as substrate by Lineweaver-Burk double reciprocal plot method; summary of the method: as §2
[23] = target: Receptor-type tyrosine-protein kinase FLT3 (Homo sapiens) (UniProt P36888); assay: Inhibition of recombinant FLT3 (unknown origin) at 1 uM; summary of the method: as §1
MDCK [24] = assay: Antiinvasive activity in MDCK cells assessed as inhibition of HGF-induced cell motility preincubated at 0.3 uM for 1 hr before HGF treatment measured after 48 hrs by cell scattering assay; type: functional, cell-based; settings: Canis lupus familiaris
DU-145 = assay: Antiinvasive activity in human DU145 cells assessed as inhibition of HGF-induced cell motility preincubated for 1 hr before HGF treatment measured after 24 hrs by cell scattering assay; type: functional, cell-based

Epidermal growth factor receptor (Homo sapiens, UniProt P00533, L858R), sequence (P00533 25-1210 L858R limits assumed): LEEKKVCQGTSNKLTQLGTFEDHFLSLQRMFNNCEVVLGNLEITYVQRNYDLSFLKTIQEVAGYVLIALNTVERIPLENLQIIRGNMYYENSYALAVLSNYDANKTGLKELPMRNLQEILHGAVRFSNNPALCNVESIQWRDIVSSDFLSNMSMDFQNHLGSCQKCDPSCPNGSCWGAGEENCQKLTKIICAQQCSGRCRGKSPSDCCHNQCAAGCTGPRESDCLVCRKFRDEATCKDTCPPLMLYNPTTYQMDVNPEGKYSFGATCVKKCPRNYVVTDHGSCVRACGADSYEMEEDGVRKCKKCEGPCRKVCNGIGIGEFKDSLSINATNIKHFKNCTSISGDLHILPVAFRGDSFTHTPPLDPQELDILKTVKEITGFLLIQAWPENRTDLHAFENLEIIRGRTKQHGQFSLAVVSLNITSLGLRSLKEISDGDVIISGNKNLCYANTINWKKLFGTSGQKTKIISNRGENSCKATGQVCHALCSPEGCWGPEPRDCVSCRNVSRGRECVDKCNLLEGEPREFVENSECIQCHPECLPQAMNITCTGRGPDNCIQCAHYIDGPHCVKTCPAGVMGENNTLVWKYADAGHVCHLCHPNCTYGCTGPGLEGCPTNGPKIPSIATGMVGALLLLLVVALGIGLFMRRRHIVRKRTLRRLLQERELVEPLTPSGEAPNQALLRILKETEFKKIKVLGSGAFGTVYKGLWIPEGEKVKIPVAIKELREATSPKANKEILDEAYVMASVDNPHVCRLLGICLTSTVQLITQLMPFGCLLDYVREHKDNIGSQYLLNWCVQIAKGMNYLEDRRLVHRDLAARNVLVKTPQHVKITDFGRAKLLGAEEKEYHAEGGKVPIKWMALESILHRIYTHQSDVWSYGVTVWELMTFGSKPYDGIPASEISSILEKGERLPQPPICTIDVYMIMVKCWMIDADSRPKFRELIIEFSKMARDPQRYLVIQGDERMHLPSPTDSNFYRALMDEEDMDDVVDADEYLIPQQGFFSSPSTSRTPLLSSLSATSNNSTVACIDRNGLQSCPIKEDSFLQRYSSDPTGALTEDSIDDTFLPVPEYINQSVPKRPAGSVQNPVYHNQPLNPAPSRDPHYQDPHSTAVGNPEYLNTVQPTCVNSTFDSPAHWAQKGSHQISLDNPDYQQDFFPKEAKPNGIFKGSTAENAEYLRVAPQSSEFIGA
Insulin receptor, sequence (P06213 28-758 limits assumed): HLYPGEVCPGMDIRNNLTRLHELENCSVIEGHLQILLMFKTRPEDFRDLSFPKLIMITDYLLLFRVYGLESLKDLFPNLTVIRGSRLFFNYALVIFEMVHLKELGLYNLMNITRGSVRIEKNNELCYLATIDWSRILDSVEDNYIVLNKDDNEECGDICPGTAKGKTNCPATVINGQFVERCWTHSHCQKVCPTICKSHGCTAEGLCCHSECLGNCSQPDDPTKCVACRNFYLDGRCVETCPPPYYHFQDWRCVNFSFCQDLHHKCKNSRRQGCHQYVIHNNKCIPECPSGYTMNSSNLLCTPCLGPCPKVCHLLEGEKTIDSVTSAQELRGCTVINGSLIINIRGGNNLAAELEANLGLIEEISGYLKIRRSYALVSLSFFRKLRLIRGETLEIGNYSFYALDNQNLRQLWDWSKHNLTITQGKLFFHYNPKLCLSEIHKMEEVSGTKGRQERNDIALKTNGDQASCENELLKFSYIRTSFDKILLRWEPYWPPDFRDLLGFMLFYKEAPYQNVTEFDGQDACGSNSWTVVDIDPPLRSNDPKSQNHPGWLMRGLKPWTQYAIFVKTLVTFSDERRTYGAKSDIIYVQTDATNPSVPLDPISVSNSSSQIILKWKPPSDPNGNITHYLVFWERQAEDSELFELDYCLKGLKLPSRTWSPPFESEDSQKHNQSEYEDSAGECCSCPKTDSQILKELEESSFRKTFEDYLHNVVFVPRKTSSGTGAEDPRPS
Insulin receptor, sequence (P06213 763-1382 limits assumed): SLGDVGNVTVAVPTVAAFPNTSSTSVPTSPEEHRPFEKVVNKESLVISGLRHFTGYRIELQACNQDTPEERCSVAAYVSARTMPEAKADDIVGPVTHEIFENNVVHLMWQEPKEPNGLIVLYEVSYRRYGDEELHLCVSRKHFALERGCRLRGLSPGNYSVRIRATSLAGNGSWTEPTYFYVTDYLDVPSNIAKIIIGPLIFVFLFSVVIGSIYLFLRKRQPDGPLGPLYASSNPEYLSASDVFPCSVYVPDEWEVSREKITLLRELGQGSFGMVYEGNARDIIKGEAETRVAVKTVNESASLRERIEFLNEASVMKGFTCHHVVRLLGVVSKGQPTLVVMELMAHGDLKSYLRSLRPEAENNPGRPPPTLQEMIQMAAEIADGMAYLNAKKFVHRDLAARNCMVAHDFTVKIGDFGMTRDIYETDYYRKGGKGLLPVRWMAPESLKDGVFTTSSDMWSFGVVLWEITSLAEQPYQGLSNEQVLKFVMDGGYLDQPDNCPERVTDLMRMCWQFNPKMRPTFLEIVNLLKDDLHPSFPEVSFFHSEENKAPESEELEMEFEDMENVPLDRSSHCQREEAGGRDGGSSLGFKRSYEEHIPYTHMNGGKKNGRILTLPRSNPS
T2 sequence (P00533 whole entry): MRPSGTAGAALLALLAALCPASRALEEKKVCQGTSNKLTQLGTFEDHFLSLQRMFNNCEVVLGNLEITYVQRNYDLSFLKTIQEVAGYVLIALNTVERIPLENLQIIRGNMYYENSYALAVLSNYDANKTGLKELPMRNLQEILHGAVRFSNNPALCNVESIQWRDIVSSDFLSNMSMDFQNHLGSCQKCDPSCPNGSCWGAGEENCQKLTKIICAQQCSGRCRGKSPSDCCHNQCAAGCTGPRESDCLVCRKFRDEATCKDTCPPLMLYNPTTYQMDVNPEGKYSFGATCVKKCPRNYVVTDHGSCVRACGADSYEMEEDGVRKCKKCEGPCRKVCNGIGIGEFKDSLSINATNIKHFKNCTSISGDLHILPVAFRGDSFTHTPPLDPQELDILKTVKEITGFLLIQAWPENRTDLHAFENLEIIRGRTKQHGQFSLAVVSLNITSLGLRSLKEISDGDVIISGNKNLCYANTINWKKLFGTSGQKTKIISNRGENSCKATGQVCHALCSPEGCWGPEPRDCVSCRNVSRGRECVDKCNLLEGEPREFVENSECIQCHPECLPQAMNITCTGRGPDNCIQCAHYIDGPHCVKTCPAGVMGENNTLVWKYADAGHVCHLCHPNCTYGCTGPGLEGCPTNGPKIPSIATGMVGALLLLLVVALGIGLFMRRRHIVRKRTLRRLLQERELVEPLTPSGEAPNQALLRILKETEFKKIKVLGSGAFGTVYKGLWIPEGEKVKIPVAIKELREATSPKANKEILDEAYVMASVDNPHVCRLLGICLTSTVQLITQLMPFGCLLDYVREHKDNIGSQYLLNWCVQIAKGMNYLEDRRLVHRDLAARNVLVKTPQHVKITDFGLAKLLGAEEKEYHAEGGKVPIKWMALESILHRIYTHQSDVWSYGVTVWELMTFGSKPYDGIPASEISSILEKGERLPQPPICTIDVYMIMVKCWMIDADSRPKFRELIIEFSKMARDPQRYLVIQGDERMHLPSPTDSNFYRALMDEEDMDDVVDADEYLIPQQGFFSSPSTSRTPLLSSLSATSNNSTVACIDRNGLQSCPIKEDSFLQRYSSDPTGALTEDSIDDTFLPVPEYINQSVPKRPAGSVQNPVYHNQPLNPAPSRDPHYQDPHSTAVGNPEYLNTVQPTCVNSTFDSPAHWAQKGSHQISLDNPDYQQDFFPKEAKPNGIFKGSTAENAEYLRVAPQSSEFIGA
Mast/stem cell growth factor receptor Kit (Homo sapiens), sequence (P10721 whole entry): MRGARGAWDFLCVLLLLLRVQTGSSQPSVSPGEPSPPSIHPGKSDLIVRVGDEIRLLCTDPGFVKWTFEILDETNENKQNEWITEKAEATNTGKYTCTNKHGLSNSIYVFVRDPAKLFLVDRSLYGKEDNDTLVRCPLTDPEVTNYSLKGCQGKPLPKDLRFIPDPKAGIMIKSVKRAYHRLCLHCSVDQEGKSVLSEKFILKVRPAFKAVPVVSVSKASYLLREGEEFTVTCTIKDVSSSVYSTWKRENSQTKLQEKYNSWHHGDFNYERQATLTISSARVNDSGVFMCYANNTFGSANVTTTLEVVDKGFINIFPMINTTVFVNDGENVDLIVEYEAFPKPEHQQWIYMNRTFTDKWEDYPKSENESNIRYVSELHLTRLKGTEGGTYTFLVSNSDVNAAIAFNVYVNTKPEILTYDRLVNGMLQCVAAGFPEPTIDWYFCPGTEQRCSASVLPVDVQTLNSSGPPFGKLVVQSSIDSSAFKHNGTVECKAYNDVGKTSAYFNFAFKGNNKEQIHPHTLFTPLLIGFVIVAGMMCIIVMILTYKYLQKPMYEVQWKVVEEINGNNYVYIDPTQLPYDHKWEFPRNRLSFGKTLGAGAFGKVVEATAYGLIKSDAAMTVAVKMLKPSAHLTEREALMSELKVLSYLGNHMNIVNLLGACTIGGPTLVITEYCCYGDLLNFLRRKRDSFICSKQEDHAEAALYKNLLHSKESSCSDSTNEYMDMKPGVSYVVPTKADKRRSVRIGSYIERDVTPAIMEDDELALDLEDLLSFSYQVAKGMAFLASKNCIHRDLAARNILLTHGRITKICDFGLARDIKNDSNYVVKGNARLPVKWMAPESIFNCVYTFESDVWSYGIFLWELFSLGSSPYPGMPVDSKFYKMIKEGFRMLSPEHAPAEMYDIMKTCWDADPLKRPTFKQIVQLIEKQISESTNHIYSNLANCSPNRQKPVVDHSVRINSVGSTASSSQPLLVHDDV

Row | Structure (SMILES) | IC50 [1] [µM] | inhibition [2] | IC50 [3] [µM] | IC50 (NCI-H1993 [4]) [µM] | IC50 (A549) [µM] | IC50 (Insulin receptor) [µM] | IC50 [5] [µM] | IC50 [6] [µM] | IC50 (NCI-H1975) [µM] | IC50 [8] [µM] | further results
1 | COc1cc2c(Oc3ccc(NS(=O)(=O)c4cccc(-c5cccs5)c4)cc3F)ccnc2cc1OCCCN1CCN(C)CC1 | 2.71 | tde | 1.05 | 4.03 | 3.92 | > 12.5 | 1.16 | 5.03 | 4.52 | – | –
2 | COc1cc2c(Oc3ccc(NS(=O)(=O)c4cccc(-c5cnn(C)c5)c4)cc3F)ccnc2cc1OCCCN1CCN(C)CC1 | 0.564 | tde | 0.084 | 6.24 | 8.85 | 7.87 | 0.369 | 2.83 | 6.12 | 2.48 | inhibition [7]: inactive; inhibition [9]: Active
3 | COc1cc2c(Oc3ccc(NC(=O)c4c(C)n(C)n(-c5ccccc5)c4=O)cc3F)ccnc2cc1OCCCN1CCN(C)CC1 | 0.005 | tde | 7.67 | 0.002 | 1.24 | 0.039 | > 16 | 2.58 | 1.06 | 0.066 | inhibition [7]: inactive; inhibition [9]: Active
4 | COc1cc2c(Oc3ccc(NS(=O)(=O)c4cccc(-c5cnn(C)c5)c4)cc3F)ccnc2cc1OCCCN1CCOCC1 | 1.72 | tde | 1.37 | 5.23 | 6.44 | > 12.5 | 1.97 | 5.01 | 6.91 | – | –
5 | COc1cc2c(Oc3ccc(NS(=O)(=O)c4cccc(-c5ccsc5)c4)cc3F)ccnc2cc1OCCCN1CCN(C)CC1 | 0.398 | tde | 0.094 | 1.36 | 4.75 | 2.87 | 0.31 | 1.94 | 2.3 | 2.35 | inhibition [10]: > 70%; inhibition [11]: Active; inhibition [12]: > 70%; inhibition [13]: > 70%; inhibition [14]: > 70%; inhibition [15]: inactive; Activity (MDCK [16]): Toxic; Activity (HCC827): Active; inhibition [17]: Active; inhibition [18]: > 70%; inhibition [19]: inactive; Activity (NCI-H1993 [20]): inactive; inhibition [21]: Active; inhibition [22]: Active; inhibition [23]: > 70%; Activity (MDCK [24]): Active; IC50 (DU-145): 1.1 µM
6 | CCOc1ccn(-c2ccc(F)cc2)c(=O)c1C(=O)Nc1ccc(Oc2ccnc(N)c2Cl)c(F)c1 [BMS-777607] | 0.007 | – | – | 1.11 | – | – | – | – | – | – | IC50 (DU-145): 0.2 µM
7 | COc1cc2c(Oc3ccc(NS(=O)(=O)c4ccc(-c5cnn(C)c5)cc4)cc3F)ccnc2cc1OCCCN1CCN(C)CC1 | 1.23 | tde | 4.35 | 4.33 | > 10 | > 12.5 | 7.54 | 5.9 | > 10 | – | –
8 | COc1cc2c(Oc3ccc(NS(=O)(=O)c4cc(-c5ccsc5)ccc4F)cc3F)ccnc2cc1OCCCN1CCN(C)CC1 | 1.66 | tde | 0.572 | 4 | 4.36 | 11.8 | 0.578 | 2.82 | 4.1 | – | –
9 | COc1cc2c(Oc3ccc(NS(=O)(=O)c4cccc(-c5ccco5)c4)cc3F)ccnc2cc1OCCCN1CCN(C)CC1 | 2.71 | tde | 1.91 | > 10 | – | > 12.5 | 1.9 | 3.11 | 1.62 | 3.2 | –
10 | COc1cc2c(Oc3ccc(NS(=O)(=O)c4ccc(-c5ccsc5)cc4)cc3F)ccnc2cc1OCCCN1CCN(C)CC1 | 2.69 | tde | 1.2 | 5.04 | 6.78 | > 12.5 | 1.85 | 4.61 | 7.71 | – | –
11 | C[C@@H](Oc1cc(-c2cnn(C3CCNCC3)c2)cnc1N)c1c(Cl)ccc(F)c1Cl [CRIZOTINIB] | – | – | – | 0.061 | – | – | – | – | – | 0.364 | Activity (NCI-H1993 [20]): inactive
12 | COc1cc2c(Oc3ccc(NS(=O)(=O)c4cccc(-c5ccoc5)c4)cc3F)ccnc2cc1OCCCN1CCOCC1 | 0.978 | tde | 3.86 | 4.46 | 8.21 | > 12.5 | 2.9 | 4.17 | 8.93 | – | –
13 | COc1cc2c(Oc3ccc(NS(=O)(=O)c4cccc(-c5ccoc5)c4)cc3F)ccnc2cc1OCCCN1CCN(C)CC1 | 1.05 | tde | 0.168 | 2.69 | 3.65 | 5.23 | 0.283 | 2.5 | 2.96 | 1.76 | inhibition [7]: inactive; inhibition [9]: Active
14 | COc1cc2c(Oc3ccc(NC(=O)c4c(C)n(C)n(-c5ccccc5)c4=O)cc3F)ccnc2cc1OCCCN1CCOCC1 | 0.007 | – | > 16 | 0.005 | 1.19 | 0.17 | > 16 | 2.51 | 1.46 | 0.074 | inhibition [7]: inactive; inhibition [9]: Active
15 | CN(C)C/C=C/C(=O)Nc1cc2c(Nc3ccc(F)c(Cl)c3)ncnc2cc1O[C@H]1CCOC1 [AFATINIB] | – | – | – | > 12.5 | – | – | – | – | – | 3.6 | Activity (HCC827): Active; Activity (NCI-H1993 [20]): inactive
16 | C#Cc1cccc(Nc2ncnc3cc(OCCOC)c(OCCOC)cc23)c1 | – | – | – | – | – | – | – | – | – | – | Activity (HCC827): Active; Activity (NCI-H1993 [20]): inactive
